Test results from ChEMBL document CHEMBL4043303, “Development of Novel Melanocortin Receptor Agonists Based on the Cyclic Peptide Framework of Sunflower Trypsin Inhibitor-1” (J Med Chem, 2018).
Active and inactive are the calls of the source. The calls are words filed in the database; no cut-off is given here.

Key:
Melanocortin receptor 5 [1] = target: T1, Melanocortin receptor 5 (Homo sapiens, UniProt P33032); assay: Displacement of [125I]-NDP-alpha-MSH from human MC5R LBD expressed in HEK293 cell membranes up to 100 uM incubated for 16 to 23 hrs in dark by scintillation proximity assay
[2] = Solubility of the compound in water at 1 mM; format: physicochemical; conditions: buffer, 1000 µM
[3] = target: T2, Melanocyte-stimulating hormone receptor (Homo sapiens, UniProt Q01726); assay: Displacement of [125I]-NDP-alpha-MSH from human MC1R LBD expressed in HEK293 cell membranes up to 100 uM incubated for 16 to 23 hrs in dark by scintillation proximity assay
Melanocortin receptor 4 [4] = target: T3, Melanocortin receptor 4 (Homo sapiens, UniProt P32245); assay: Displacement of [125I]-NDP-alpha-MSH from human MC4R LBD expressed in HEK293 cell membranes up to 100 uM incubated for 16 to 23 hrs in dark by scintillation proximity assay
Melanocortin receptor 4 [5] = target: T3, Melanocortin receptor 4; assay: Agonist activity at human MC4R expressed in high doxycyclin-treated HEK293 cell membranes assessed as increase in cAMP production up to 100 uM after 15 mins by HTRF method; format: functional, cell-based
Outline: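 Stable T-REx-293 clone expressing human MC4R, induced with 10 ng/mL doxycycline for 24 h. 1000 cells/well in HBSS/20 mM HEPES pH 7.4/0.1% BSA. Stimulation for 15 min at 37 °C with 1 mM IBMX. LANCE HTRF cAMP read-out.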

Melanocortin receptor 4 [6] = target: T3, Melanocortin receptor 4; assay: Agonist activity at human MC4R expressed in low doxycyclin-treated HEK293 cell membranes assessed as increase in cAMP production up to 100 uM after 45 mins by HTRF method; format: functional, cell-based
Outline: (§1)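 Stable T-REx-293 clones (Zeocin-selected, human receptor cDNA in pcDNA4/TO), receptor expression induced with 0.1 ng/mL doxycycline for 24 h. 1000 cells/well in HBSS with Ca2+/Mg2+, 20 mM HEPES pH 7.4, 0.1% BSA. Stimulation for 45 min at 37 °C with 1 mM IBMX. cAMP read by LANCE HTRF (665/615 nm).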

Melanocortin receptor 3 [7] = target: T4, Melanocortin receptor 3 (Homo sapiens, UniProt P41968); assay: Displacement of [125I]-NDP-alpha-MSH from human MC3R LBD expressed in HEK293 cell membranes up to 100 uM incubated for 16 to 23 hrs in dark by scintillation proximity assay
[8] = target: T2, Melanocyte-stimulating hormone receptor; assay: Agonist activity at human MC1R expressed in low doxycyclin-treated HEK293 cell membranes assessed as increase in cAMP production up to 100 uM after 45 mins by HTRF method; format: functional, cell-based; outline: as §1
Melanocortin receptor 3 [9] = target: T4, Melanocortin receptor 3; assay: Agonist activity at human MC3R expressed in low doxycyclin-treated HEK293 cell membranes assessed as increase in cAMP production up to 100 uM after 45 mins by HTRF method; format: functional, cell-based; outline: as §1
[10] = target: T2, Melanocyte-stimulating hormone receptor; assay: Agonist activity at human MC1R expressed in low doxycyclin-treated HEK293 cell membranes assessed as increase in cAMP production after 45 mins by HTRF method; format: functional, cell-based
Melanocortin receptor 4 [11] = target: T3, Melanocortin receptor 4; assay: Agonist activity at human MC4R expressed in high doxycyclin-treated HEK293 cell membranes assessed as increase in cAMP production after 15 mins by HTRF method; format: functional, cell-based
Outline: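 T-REx-293 cells stably expressing doxycycline-inducible human MC1R, MC3R or MC4R; expression induced 24 h with 0.1 ng/mL (low) or 10 ng/mL (high, MC4R only) doxycycline. 1000 cells/well in HBSS, 20 mM HEPES pH 7.4, 0.1% BSA, 1 mM IBMX; stimulated at 37 °C. Time-resolved FRET cAMP read-out normalized to NDP-α-MSH maximum.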

Melanocortin receptor 5 [12] = target: T1, Melanocortin receptor 5; assay: Displacement of [125I]-NDP-alpha-MSH from human MC5R LBD expressed in HEK293 cell membranes incubated for 16 to 23 hrs in dark by scintillation proximity assay; design: concentration or dose not given beside the values; conditions: concentration not given here
[13] = target: T2, Melanocyte-stimulating hormone receptor; assay: Displacement of [125I]-NDP-alpha-MSH from human MC1R LBD expressed in HEK293 cell membranes up to 1 uM incubated for 16 to 23 hrs in dark by scintillation proximity assay
Melanocortin receptor 3 [14] = target: T4, Melanocortin receptor 3; assay: Displacement of [125I]-NDP-alpha-MSH from human MC3R LBD expressed in HEK293 cell membranes incubated for 16 to 23 hrs in dark by scintillation proximity assay; design: concentration or dose not given beside the values; conditions: concentration not given here

T2 sequence (Q01726 whole entry, looked up, the tested form may be a part): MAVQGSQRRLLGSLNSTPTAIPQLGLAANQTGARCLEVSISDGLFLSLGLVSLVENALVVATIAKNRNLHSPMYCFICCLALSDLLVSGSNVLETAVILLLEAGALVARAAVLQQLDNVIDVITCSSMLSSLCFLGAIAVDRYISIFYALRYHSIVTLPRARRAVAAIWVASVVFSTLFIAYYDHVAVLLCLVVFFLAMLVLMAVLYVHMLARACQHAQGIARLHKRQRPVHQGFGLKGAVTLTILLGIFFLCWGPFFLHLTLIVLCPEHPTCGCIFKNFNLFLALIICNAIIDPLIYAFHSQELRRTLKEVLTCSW
T3 sequence (P32245 whole entry, the tested form may be a part): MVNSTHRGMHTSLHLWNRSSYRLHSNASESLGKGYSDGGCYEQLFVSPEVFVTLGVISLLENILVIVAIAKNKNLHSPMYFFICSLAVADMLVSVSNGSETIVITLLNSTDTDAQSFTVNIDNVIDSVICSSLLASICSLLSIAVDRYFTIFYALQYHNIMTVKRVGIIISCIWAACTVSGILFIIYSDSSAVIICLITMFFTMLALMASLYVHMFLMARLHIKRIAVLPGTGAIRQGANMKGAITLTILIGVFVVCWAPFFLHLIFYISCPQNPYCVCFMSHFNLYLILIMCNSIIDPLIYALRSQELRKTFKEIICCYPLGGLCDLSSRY
T4 sequence (P41968 whole entry, the tested form may be a part): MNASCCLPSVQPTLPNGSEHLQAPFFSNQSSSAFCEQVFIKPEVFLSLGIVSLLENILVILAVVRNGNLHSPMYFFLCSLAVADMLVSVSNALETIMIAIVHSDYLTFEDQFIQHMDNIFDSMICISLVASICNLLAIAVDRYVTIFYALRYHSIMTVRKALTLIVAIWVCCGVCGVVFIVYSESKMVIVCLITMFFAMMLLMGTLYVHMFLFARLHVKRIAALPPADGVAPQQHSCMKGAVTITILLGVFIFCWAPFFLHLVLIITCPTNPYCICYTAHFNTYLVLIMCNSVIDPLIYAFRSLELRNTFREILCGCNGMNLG
T1 sequence (P33032 whole entry, the tested form may be a part): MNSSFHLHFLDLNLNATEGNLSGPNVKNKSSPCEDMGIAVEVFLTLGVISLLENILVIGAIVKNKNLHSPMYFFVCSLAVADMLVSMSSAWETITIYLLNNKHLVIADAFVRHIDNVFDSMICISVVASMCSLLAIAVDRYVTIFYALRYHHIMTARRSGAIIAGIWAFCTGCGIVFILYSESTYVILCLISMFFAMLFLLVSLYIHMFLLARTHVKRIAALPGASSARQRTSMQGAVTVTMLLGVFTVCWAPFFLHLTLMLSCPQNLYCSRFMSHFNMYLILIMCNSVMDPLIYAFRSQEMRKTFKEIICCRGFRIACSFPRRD

inhibition (Melanocortin receptor 5 [1]) | solubility [2] | inhibition [3] | inhibition (Melanocortin receptor 4 [4]) | Activity (Melanocortin receptor 4 [5]) | Activity (Melanocortin receptor 4 [6]) | inhibition (Melanocortin receptor 3 [7]) | Activity [8] | Activity (Melanocortin receptor 3 [9]) | Activity [10] [%] | Activity (Melanocortin receptor 4 [11]) [%] | inhibition (Melanocortin receptor 5 [12]) [%] | inhibition [13] | inhibition (Melanocortin receptor 3 [14]) [%] | SMILES
inactive | Soluble | inactive | inactive | inactive | inactive | inactive | inactive | inactive | – | – | – | – | – | CC[C@H](C)[C@@H]1NC(=O)[C@@H]2CCCN2C(=O)[C@@H]2CCCN2C(=O)[C@H]([C@@H](C)CC)NC(=O)[C@H](CO)NC(=O)[C@H](CCCCN)NC(=O)[C@H]([C@@H](C)O)NC(=O)[C@@H]2CSSC[C@H](NC1=O)C(=O)N[C@@H](Cc1ccccc1)C(=O)N1CCC[C@H]1C(=O)N[C@@H](CC(=O)O)C(=O)NCC(=O)N[C@@H](CCCNC(=N)N)C(=O)N2
– | Soluble | – | inactive | – | inactive | – | – | inactive | 100 | 100 | 100 | inactive | 100 | CC[C@H](C)[C@@H]1NC(=O)[C@@H]2CCCN2C(=O)[C@H](Cc2c[nH]c3ccccc23)NC(=O)[C@H](CCCNC(=N)N)NC(=O)[C@H](Cc2ccccc2)NC(=O)[C@H](Cc2cnc[nH]2)NC(=O)[C@H]([C@@H](C)O)NC(=O)[C@@H]2CSSC[C@H](NC1=O)C(=O)N[C@@H](Cc1ccccc1)C(=O)N1CCC[C@H]1C(=O)N[C@@H](CC(=O)O)C(=O)NCC(=O)N[C@@H](CCCNC(=N)N)C(=O)N2
